Experimental findings from ChEMBL document CHEMBL1156811, “2,4,6-trisubstituted triazines as protein a mimetics for the treatment of autoimmune diseases” (J Med Chem, 2010) are described below.

A short description of assay [1]: Inhibition of protein A binding to horseradish peroxidase-conjugated human IgG in PBS solution by Protein A human IgG competitive ELISA. In outline: (§1)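 Plate wells coated overnight at 4 °C with protein A (0.8 ug/well), washed with PBS, and blocked with 2% BSA for 1 h at 37 °C. Compound diluted in PBS or PBS–20% DMSO was added with HRP-conjugated human IgG and incubated 1 h at 37 °C. After washing, bound HRP-IgG was developed with ABTS for 20 min in the dark at room temperature and read at 405 nm. IC50 is the concentration inhibiting 50% binding.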

The nature of assay [2]: Inhibition of protein A binding to horseradish peroxidase-conjugated human IgG in 20% DMSO/PBS solution by Protein A human IgG competitive ELISA. In outline:
as §1
(In general: ELISA stands for enzyme-linked immunosorbent assay.)

The subject of assay [3] is Mus musculus. As to the kind of experiment: Reduction of anti-dsDNA antibody levels in NZB/NZW-F1 mouse systemic lupus erythematosus model at 50 mg/kg, iv administered once weekly starting from week 12 relative to untreated control. The format is functional. In a few lines:
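NZB/NZW F1 hybrid mice were given 50 mg/kg intravenously once weekly from week 12, against vehicle-treated controls. Serum anti-dsDNA autoantibodies were measured by a literature method, and total IgG was also monitored.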

For assay [4], the system named is Mus musculus. As to the kind of experiment: Reduction of immune complex deposits in homozygous fas mutant MRL/lpr mouse systemic lupus erythematosus model at 50 mg/kg, iv administered once weekly for 5 consecutive weeks between 18 and 22 weeks by electron microscopy. The class given is functional, organism-based. The arrangement: dose 50 mg/kg. In a few lines: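 MRL/lpr mice (homozygous fas mutation) received 50 mg/kg or vehicle intravenously once a week for 5 consecutive weeks, between weeks 18 and 22. Mice were then sacrificed, and immune complex deposition in kidney tissue was recorded by electron microscopy.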

Assay [5] is described as follows: Inhibition of protein A binding to heat aggregated human IgG.
Assay [6] concerns the target Low affinity immunoglobulin gamma Fc region receptor III-B (Homo sapiens, UniProt O75015). As to the kind of experiment: Inhibition of heat aggregated human IgG binding to human Fc-gamma-R3b.
Assay [7] deals with T1, Low affinity immunoglobulin gamma Fc region receptor II-a (Homo sapiens, UniProt P12318).
T1 sequence (P12318 whole entry): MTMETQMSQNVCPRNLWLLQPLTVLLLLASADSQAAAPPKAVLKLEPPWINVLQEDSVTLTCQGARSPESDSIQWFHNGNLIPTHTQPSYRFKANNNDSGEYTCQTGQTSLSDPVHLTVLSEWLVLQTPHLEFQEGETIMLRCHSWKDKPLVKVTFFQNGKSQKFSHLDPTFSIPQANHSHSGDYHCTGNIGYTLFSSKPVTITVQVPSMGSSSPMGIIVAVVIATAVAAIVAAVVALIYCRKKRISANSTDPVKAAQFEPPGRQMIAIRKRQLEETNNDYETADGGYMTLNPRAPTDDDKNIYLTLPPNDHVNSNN
As to the kind of experiment: Inhibition of heat aggregated human IgG binding to human Fc-gamma-R2a.

Assay [8] has as its system Mus musculus. As to the kind of experiment: Reduction of antibody immune complexes in NZB/NZW-F1 mouse systemic lupus erythematosus model at 50 mg/kg, iv administered once weekly starting from week 12 relative to untreated control. The arrangement: dose 50 mg/kg. The class given is functional, organism-based.

Active and inactive are the calls of the source. The rule behind the calls is not given here.

Chain of Low affinity immunoglobulin gamma Fc region receptor III-B (O75015 whole entry): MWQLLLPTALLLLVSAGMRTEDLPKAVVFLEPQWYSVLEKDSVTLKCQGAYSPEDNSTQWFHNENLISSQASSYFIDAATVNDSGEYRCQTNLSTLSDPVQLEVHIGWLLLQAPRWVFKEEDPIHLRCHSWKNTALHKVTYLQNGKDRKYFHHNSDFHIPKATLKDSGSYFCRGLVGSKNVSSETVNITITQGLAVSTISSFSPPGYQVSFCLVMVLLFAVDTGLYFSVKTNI

By IC50 is commonly meant the concentration needed to halve the response being measured. `Nc1cccc(Nc2nc(NCCO)nc(NCCNc3nc(NCCO)nc(Nc4cccc(N)c4)n3)n2)c1`: the IC50 in assay [1] (read-out: IC50) came to 58 nM.

Consider `Nc1cccc(Nc2nc(NCCO)nc(NCCc3ccc(Nc4nc(NCCc5cccc(O)c5)nc(Nc5cccc(N)c5)n4)cc3)n2)c1`, for which the IC50 in assay [1] (read-out: IC50) is 118 nM.

In the case of `Nc1cccc(Nc2nc(NCCO)nc(Nc3cccc(Nc4nc(NCCO)nc(Nc5cccc(N)c5)n4)c3)n2)c1`, the IC50 in assay [1] (read-out: IC50) stood at 293 nM.

Regarding `Nc1cccc(Nc2nc(NCCO)nc(NCCc3cccc(Nc4nc(NCCO)nc(Nc5cccc(N)c5)n4)c3)n2)c1`, the IC50 entry in assay [1] is recorded as “Not Active”.

Consider `Nc1cccc(Nc2nc(NCCO)nc(NCCCNc3nc(NCCO)nc(Nc4cccc(N)c4)n3)n2)c1`, for which the IC50 in assay [1] (read-out: IC50) is 56 nM.

With `CN(C)c1ccc(CCNc2nc(Nc3ccc(CCNc4nc(NCCO)nc(Nc5cccc(N)c5)n4)cc3)nc(Nc3cccc(N)c3)n2)cc1`, the IC50 in assay [1] (read-out: IC50) is 695 nM.

As for `Nc1cccc(Nc2nc(NCCO)nc(NCCc3ccc(Nc4nc(NCCO)nc(Nc5ccc(Cl)cc5)n4)cc3)n2)c1`, the IC50 was 893 nM in assay [2] (read-out: IC50) and 841 nM in assay [1] (read-out: IC50).

On to `CS(=O)(=O)c1cccc(Nc2nc(NCCO)nc(Nc3ccc(CCNc4nc(NCCO)nc(Nc5cccc(N)c5)n4)cc3)n2)c1`, for which the half-inhibitory concentration (IC50) was determined as 192 nM in assay [2] (read-out: IC50) and 243 nM in assay [1] (read-out: IC50).

`Nc1cccc(Nc2nc(NCCO)nc(NCCc3ccc(Nc4nc(Nc5cccc(N)c5)nc(Nc5cccc(N)c5)n4)cc3)n2)c1`: the IC50 in assay [1] (read-out: IC50) came out at 56 nM.

In the case of `Nc1cccc(Nc2nc(NCCO)nc(NCCOCCNc3nc(NCCO)nc(Nc4cccc(N)c4)n3)n2)c1`, the IC50 in assay [2] (read-out: IC50) is 5190 nM; in assay [1] (read-out: IC50), 70 nM.

As to `Nc1cccc(CNc2nc(Nc3ccc(CCNc4nc(NCCO)nc(Nc5cccc(N)c5)n4)cc3)nc(Nc3cccc(N)c3)n2)c1`, the half-maximal inhibitory concentration (IC50) in assay [1] (read-out: IC50) came out at 141 nM.

With `NCCNc1nc(NCCO)nc(Nc2ccc(CCNc3nc(NCCO)nc(Nc4cccc(N)c4)n3)cc2)n1`, the IC50 worked out at 749 nM in assay [2] (read-out: IC50) and 410 nM in assay [1] (read-out: IC50).

As for `Nc1cccc(Nc2nc(NCCO)nc(NCCc3ccc(Nc4nc(NCCO)nc(Nc5cccc(F)c5)n4)cc3)n2)c1`, the values for the IC50 in assay [2] (read-out: IC50) and in assay [1] (read-out: IC50) were 209 nM and 382 nM, respectively.

As to `Nc1cccc(Nc2nc(NCCO)nc(NCCc3ccc(Nc4nc(NCCO)nc(NCCO)n4)cc3)n2)c1`, the IC50 in assay [2] (read-out: IC50) amounted to 81 nM; in assay [1] (read-out: IC50), 94 nM.

`Nc1cccc(CCNc2nc(Nc3ccc(CCNc4nc(NCCO)nc(Nc5cccc(N)c5)n4)cc3)nc(Nc3cccc(N)c3)n2)c1`: the IC50 in assay [1] (read-out: IC50) is 119 nM.

With `Nc1cccc(Nc2nc(NCCO)nc(NCCc3ccc(Nc4nc(NCC(O)c5cccc(N)c5)nc(Nc5cccc(N)c5)n4)cc3)n2)c1` (stereo unspecified), the IC50 in assay [1] (read-out: IC50) was found to be 130 nM.

Consider `Nc1cccc(Nc2nc(NCCO)nc(Nc3ccc(Nc4nc(NCCO)nc(Nc5cccc(N)c5)n4)cc3)n2)c1`, for which the IC50 in assay [1] (read-out: IC50) turned out to be 157 nM.

Turning to `CC(C)(CNc1nc(NCCO)nc(Nc2cccc(N)c2)n1)CNc1nc(NCCO)nc(Nc2cccc(N)c2)n1`, the IC50 in assay [1] (read-out: IC50) is 41 nM.

For the molecule `Nc1cccc(Nc2nc(NCCO)nc(NCCc3ccc(Nc4nc(NCCc5ccccc5N)nc(Nc5cccc(N)c5)n4)cc3)n2)c1`, in assay [1] (read-out: IC50), the concentration for half-maximal inhibition (IC50) amounted to 185 nM.

In the case of `Nc1cccc(Nc2nc(NCCO)nc(Nc3ccc4c(c3)CCN4c3nc(NCCO)nc(Nc4cccc(N)c4)n3)n2)c1`, the IC50 in assay [1] (read-out: IC50) came to 80 nM.

Consider `CN(C)c1nc(Nc2ccc(CCNc3nc(NCCO)nc(Nc4cccc(N)c4)n3)cc2)nc(Nc2cccc(N)c2)n1`, for which the IC50 in assay [1] (read-out: IC50) was 89 nM.

For `Nc1cccc(Nc2nc(NCCO)nc(NCCc3ccc(Nc4nc(NCCO)nc(Nc5ccc(F)cc5)n4)cc3)n2)c1`, the IC50 in assay [2] (read-out: IC50) came out at 204 nM; in assay [1] (read-out: IC50) it was 361 nM.

As for `Nc1cccc(Nc2nc(NCCO)nc(NCCc3ccc(Nc4nc(NCCc5ccc(O)cc5)nc(Nc5cccc(N)c5)n4)cc3)n2)c1`, in assay [1], the IC50 entry is listed as “Not Active”.

For `Nc1cccc(Nc2nc(NCCO)nc(NCCCCNc3nc(NCCO)nc(Nc4cccc(N)c4)n3)n2)c1`, the IC50 in assay [1] (read-out: IC50) is 187 nM.

Take `CC(Nc1nc(NCCO)nc(Nc2cccc(N)c2)n1)c1ccc(Nc2nc(NCCO)nc(Nc3cccc(N)c3)n2)cc1` (stereo unspecified): the IC50 result in assay [1] was “Not Active”.

Regarding `Nc1cccc(Nc2nc(NCCO)nc(NCCc3ccc(Nc4nc(NCCc5ccc(F)cc5)nc(Nc5cccc(N)c5)n4)cc3)n2)c1`, the half-inhibitory concentration (IC50) in assay [1] (read-out: IC50) stood at 531 nM.

`OCCNc1nc(NCCc2ccc(Nc3nc(NCCO)nc(Nc4ccccc4F)n3)cc2)nc(Nc2ccccc2F)n1`: the IC50 result in assay [2] and in assay [1] was “Not Active” in each case.

Consider `Nc1cccc(Nc2nc(NCCO)nc(NCC(O)CNc3nc(NCCO)nc(Nc4cccc(N)c4)n3)n2)c1`, for which the IC50 in assay [1] (read-out: IC50) was 56 nM.

For `CN(C)CCNc1nc(Nc2ccc(CCNc3nc(NCCO)nc(Nc4cccc(N)c4)n3)cc2)nc(Nc2cccc(N)c2)n1`, in assay [1] (read-out: IC50), the IC50 was 89 nM.

Take `Nc1cccc(Nc2nc(NCCO)nc(NCCc3ccc(Nc4nc(Nc5cccc(N)c5)nc(NC5CCNC5)n4)cc3)n2)c1` (stereo unspecified): the IC50 in assay [1] (read-out: IC50) came to 233 nM.

In the case of `Nc1cccc(Nc2nc(NCCO)nc(NCCc3ccc(Nc4nc(NCCO)nc(Nc5cccc(N)c5)n4)cc3)n2)c1`, the IC50 in assay [2] (read-out: IC50) amounted to 144 nM; in assay [1] (read-out: IC50), 84 nM.

As to `Nc1cccc(Nc2nc(NCCO)nc(NCCc3ccc(Nc4nc(NCCc5ccccc5)nc(Nc5cccc(N)c5)n4)cc3)n2)c1`, in assay [1] (read-out: IC50), the IC50 came out at 449 nM.

Regarding `CN1CCN(c2nc(Nc3ccc(CCNc4nc(NCCO)nc(Nc5cccc(N)c5)n4)cc3)nc(Nc3cccc(N)c3)n2)CC1`, in assay [1] (read-out: IC50), the IC50 was 59 nM.

In the case of `N=C(N)CCNc1nc(NCCO)nc(NCCc2ccc(Nc3nc(NCCO)nc(Nc4cccc(F)c4)n3)cc2)n1`, the IC50 result in assay [2] and in assay [1] was “Not Active” in each case.

As for `Nc1ccc(CCNc2nc(Nc3ccc(CCNc4nc(NCCO)nc(Nc5cccc(N)c5)n4)cc3)nc(Nc3cccc(N)c3)n2)cc1`, the “fold change (FC)” value in the assay on Mus musculus [3] is reported as 2. In addition, the outcome in the assay with Mus musculus [4] and in the assay with Mus musculus [8] was Active. In addition, the IC50 in assay [5] was 83 nM; in assay [6], 57000 nM; in assay [7], 12000 nM; in assay [1] (read-out: IC50), 54 nM.
